This is an account of results in publication PMC11742495 (Breast Cancer Research : BCR, 2025).

Changes are numbered by the printed parent chain. Where two headings read alike, the source gives them in different places.

In general, IC50 refers to the concentration at which inhibition is half-maximal. Read a low IC50 as higher potency.

Data set [1] addresses T1, Y537S ERα-SRC3 interaction (Homo sapiens, UniProt P03372, Y537S).
T1 sequence (P03372 1-595 Y537S): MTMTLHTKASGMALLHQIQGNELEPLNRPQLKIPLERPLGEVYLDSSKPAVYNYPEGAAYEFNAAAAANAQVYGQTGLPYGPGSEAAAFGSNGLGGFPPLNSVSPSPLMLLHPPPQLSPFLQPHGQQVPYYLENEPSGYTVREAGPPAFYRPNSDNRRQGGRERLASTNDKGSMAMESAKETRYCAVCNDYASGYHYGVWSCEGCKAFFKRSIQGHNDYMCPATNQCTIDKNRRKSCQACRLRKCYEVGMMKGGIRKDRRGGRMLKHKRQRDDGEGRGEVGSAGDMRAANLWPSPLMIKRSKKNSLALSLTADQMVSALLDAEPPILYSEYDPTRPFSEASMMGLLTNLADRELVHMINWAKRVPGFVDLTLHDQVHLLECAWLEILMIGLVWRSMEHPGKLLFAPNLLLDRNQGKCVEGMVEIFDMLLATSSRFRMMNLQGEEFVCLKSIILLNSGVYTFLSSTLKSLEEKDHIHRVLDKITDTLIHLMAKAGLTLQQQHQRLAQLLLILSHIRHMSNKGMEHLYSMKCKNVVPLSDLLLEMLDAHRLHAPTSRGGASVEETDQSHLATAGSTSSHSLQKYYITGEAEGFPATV
The experiment in a line: cell-based. The data set is classed as cell-based. The note with it: for IC50: 1 nM E2, 48 h.

Another data set has as its system endometrium. Description: Uterine SERM agonist study. The data set is classed as in vivo, BALB/c mice. The note with it: ovariectomized mice, three days of treatment, with and without E2. The method in brief: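 Adult ovariectomized BALB/c mice were randomized to 8 groups and dosed once daily for 3 consecutive days. Treatments: vehicle (0.2% Tween 80/0.5% CMC); E2 (0.1 mL of 0.1 µg/mL in 95% cottonseed oil/5% ethanol); test compound 50 mg/kg orally; reference SERM 50 mg/kg in vehicle; reference SERD 25 mg/kg in cottonseed oil/ethanol. Each active arm was run ± E2. Uteri were weighed, formalin-fixed, embedded and H&E-stained.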

Another data set has as its target T2, WT ERα-SRC3 interaction (Homo sapiens, UniProt P03372).
T2 sequence (P03372 1-595): T1 sequence (P03372 1-595 Y537S) with S537Y
Description: cell-based. The note with it: 1 nM E2, 48 h.

The test system of data set [2] is heterozygous, luciferase-tagged Y537S ESR1 MCF7 xenograft. Description: Comparative murine xenograft study T6I-29-1A vs ICI. The data set is classed as in vivo, NOD/SCID mice.
For data set [3] the following is noted: cited from earlier work.
Setting [4] is: difference between WT-SRC3 and Y537S-SRC3.
Setting [5] is: 25 mg/kg, T6I-29-1A IP five times per week, ICI SC once per week, vs vehicle.

In data set [1], `C[C@@H]1Cc2c(ccc3[nH]ncc23)[C@@H](c2ccc(NC3CN(CCCF)C3)cn2)N1CC(F)(F)F` [Cam, camizestrant] showed a ΔIC50 of 44.67.
Turning to `CC/C(=C(\c1ccc(O)cc1)c1ccc(OCCN(C)C)cc1)c1ccccc1` [Compound 4OHT, 4-hydroxytamoxifen], the endometrium thickness result with endometrium was “significantly increased width”.
In the case of `C[C@@H]1Cc2c([nH]c3ccccc23)[C@@H](c2c(F)cc(NC3CN(CCCF)C3)cc2F)N1CC(F)(F)CO` [Gir, giredestrant], the IC50 in data set [1] (Y537S-SRC3 IC50 ± StDev) was 47.6 ± 11.4 nM; in data set [1] (Y537S-SRC3 Log(IC50) ± StDev) it was 47.9 nM; against WT ERα-SRC3 interaction (WT-SRC3 IC50 ± StDev) it was 0.68 ± 0.25 nM; against WT ERα-SRC3 interaction (WT-SRC3 Log(IC50) ± StDev) it was 0.676 nM. This compound also came in with a ΔIC50 in data set [1] (setting [4]) of 46.95.
With `C[C@]12CC[C@@H]3c4ccc(O)cc4C[C@@H](CCCCCCCCC[S+]([O-])CCCC(F)(F)C(F)(F)F)[C@H]3[C@@H]1CC[C@@H]2O` (stereo partly shown) [ICI, fulvestrant], in the data set with endometrium, the endometrium thickness entry is “diminished the thickness”. The “tumor bioluminescent signal (IVIS) vs vehicle” value in data set [2] (25 mg/kg SC once per week) is “no significant difference in bioluminescent signal”. For the same compound, the final uterine weights result in data set [2] (25 mg/kg, T6I-29-1A IP five times per week, ICI SC once per week) is listed as “significantly decreased final uterine weights”. In data set [2] (setting [5]), the survival result is “significantly prolonged” and the “tumor growth (digital caliper)” value is “significantly blunted tumor growth”. In addition, the “ER target gene expression in tumors (RT-qPCR)” value in data set [2] (no significance noted) is given as “heightened”.
Take `Oc1ccc2c(c1)CC[C@H](c1ccccc1)[C@@H]2c1ccc(OCCN2CCCC2)cc1` [Laso, lasofoxifene]: in data set [1] (setting [4]), the ΔIC50 is 9.59.
Same read-out and setting: the figure for `CCNCCc1ccc(CN(CC)c2cc(OC)ccc2[C@@H]2CCc3cc(O)ccc3C2)cc1` [Rad1901, elacestrant] is 3560.03.
For the compound `CC/C(=C(\c1ccccc1)c1ccc(OCCN(C)C)cc1)c1ccccc1` [tamoxifen], the protein binding result in data set [3] is “greater than 98%”.
